Tests used:
K562 [1] = assay: Antiproliferative activity against human K562 cells assessed as inhibition of cell survival after 72 hrs by MTT assay; format: functional, cell-based; conditions: K562, 72 h
In short: (§1)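 Each of the three leukemia lines (K562, HL60, KG1a) was incubated with the compounds for 72 h. The survival rate was then read by MTT viability assay, with imatinib run as the positive control. Inhibitory activity is reported as IC50 in μM.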

[2] = Antiproliferative activity against human KG1a cells assessed as inhibition of cell survival after 72 hrs by MTT assay; format: functional, cell-based; conditions: KG-1a; in short: as §1
[3] = Antiproliferative activity against human HL60 cells assessed as inhibition of cell survival after 72 hrs by MTT assay; format: functional, cell-based; conditions: HL-60, 72 h; in short: as §1
[4] = Cytotoxicity against human 293T cells assessed as growth inhibition; format: cell-based, HEK-293T
[5] = Potency index, ratio of imatinib IC50 to compound IC50 for antiproliferative activity against human KG1a cells; format: functional
K562 [6] = assay: Antiproliferative activity against human K562 cells assessed as reduction in cell viability after 72 hrs by resazurin assay; format: functional, cell-based; conditions: K562, 72 h

IC50 (K562 [6]) [µM]	Structure (SMILES)	IC50 (K562 [1]) [µM]	IC50 [2] [µM]	IC50 [3] [µM]	CC50 [4] [µM]	Ratio IC50 [5]
–	Cc1ccc(-n2cc(CCO)nn2)cc1Nc1nccc(-c2cccnc2)n1	10.7	6.54	9.1	–	–
–	Cc1ccc(-n2cc(-c3ccc(C)c(C(F)(F)F)c3)nn2)cc1Nc1nccc(-c2cccnc2)n1	> 30	> 30	> 30	–	–
–	Cc1ccc(-c2nnc(-c3ccc(CN4CCN(C)CC4)cc3)o2)cc1Nc1nccc(-c2cccnc2)n1	4.9	1.78	0.57	7.63	–
–	Cc1ccc(-c2cn(-c3ccc(N4CCOCC4)cc3)nn2)cc1Nc1nccc(-c2cccnc2)n1	23.4	5.28	> 30	–	–
–	Cc1ccc(-c2cn(-c3ccc(CN4CCN(C)CC4)c(C(F)(F)F)c3)nn2)cc1Nc1nccc(-c2cccnc2)n1	0.03	1.04	0.02	2.66	–
–	C=CC(=O)NCCN1CCN(Cc2ccc(-c3nnc(-c4ccc(C)c(Nc5nccc(-c6cccnc6)n5)c4)o3)cc2C(F)(F)F)CC1	0.6	–	2.66	–	–
–	Cc1ccc(-c2nnc(-c3ccc(F)c(C(F)(F)F)c3)o2)cc1Nc1nccc(-c2cccnc2)n1	29.7	> 30	> 30	–	–
–	Cc1ccc(-c2cn(-c3ccccc3N3CCOCC3)nn2)cc1Nc1nccc(-c2cccnc2)n1	5.86	0.44	1.49	–	30
–	Cc1ccc(-c2nnc(-c3ccc(CN4CCN(CCO)CC4)c(C(F)(F)F)c3)o2)cc1Nc1nccc(-c2cccnc2)n1	1.81	0.98	0.39	–	–
–	Cc1ccc(-c2cn(-c3cc(C(F)(F)F)ccc3N3CCOCC3)nn2)cc1Nc1nccc(-c2cccnc2)n1	9.99	2.43	17.5	–	–
–	Cc1ccc(-c2cn(-c3ccc(CN4CCCC4)cc3)nn2)cc1Nc1nccc(-c2cccnc2)n1	3.89	5.42	1.57	–	–
–	Cc1ccc(-n2cc(C(C)O)nn2)cc1Nc1nccc(-c2cccnc2)n1 (stereo not drawn)	15.3	12.7	25.5	–	–
–	Cc1ccc(NC(=O)c2ccc(CN3CCN(C)CC3)cc2)cc1Nc1nccc(-c2cccnc2)n1 [IMATINIB]	–	16.7	0.03	20.5	–
–	Cc1ccc(-c2cn(-c3ccc(CN4CCN(C)CC4)cc3)nn2)cc1Nc1nccc(-c2cccnc2)n1	4.7	6.16	6.74	4.15	–
–	COc1cc(/C=C/C(=O)CC(=O)/C=C/c2ccc(OCCN3CCN(Cc4ccc(-c5nnc(-c6ccc(C)c(Nc7nccc(-c8cccnc8)n7)c6)o5)cc4)CC3)c(OC)c2)ccc1O	> 30	> 30	> 30	–	–
–	Cc1ccc(-c2nnc(-c3ccc(CN4CCN(CCO)CC4)cc3)o2)cc1Nc1nccc(-c2cccnc2)n1	4.85	4.53	0.81	–	–
–	COc1ccc(-n2cc(-c3ccc(C)c(Nc4nccc(-c5cccnc5)n4)c3)nn2)cc1	> 30	–	> 30	–	–

IC50 (K562 [6]) [µM]	Structure (SMILES)	IC50 (K562 [1]) [µM]	IC50 [2] [µM]	IC50 [3] [µM]	CC50 [4] [µM]	Ratio IC50 [5]
–	Cc1ccc(-c2nnc(-c3ccc(CN4CCN(CCN)CC4)c(C(F)(F)F)c3)o2)cc1Nc1nccc(-c2cccnc2)n1	0.3	0.48	0.02	–	30
–	Cc1ccc(-c2nnc(-c3ccc(CN4CCN(CCN=C=S)CC4)cc3)o2)cc1Nc1nccc(-c2cccnc2)n1	0.92	0.37	0.29	–	–
–	Cc1ccc(-c2nnc(-c3ccc(C)c(C(F)(F)F)c3)o2)cc1Nc1nccc(-c2cccnc2)n1	> 30	> 30	> 30	–	–
0.89	Cc1ccc(-n2cc(-c3ccc(CN4CCN(C)CC4)cc3)nn2)cc1Nc1nccc(-c2cccnc2)n1	0.79	–	–	14.9	–
–	Cc1ccc(-c2nnc(-c3ccc(CN4CCN(CCN=C=S)CC4)c(C(F)(F)F)c3)o2)cc1Nc1nccc(-c2cccnc2)n1	0.5	0.94	0.07	–	–
–	Cc1ccc(-c2nnc(-c3cccnc3)o2)cc1Nc1nccc(-c2cccnc2)n1	> 30	> 30	> 30	–	–
–	Cc1ccc(-n2cc(CCCCO)nn2)cc1Nc1nccc(-c2cccnc2)n1	11.2	–	–	–	–
–	Cc1ccc(-c2cn(-c3ccc(CN4CCOCC4)cc3)nn2)cc1Nc1nccc(-c2cccnc2)n1	22.6	1.32	6.96	–	–
–	Cc1ccc(-c2nnc(-c3ccc(CN4CCN(C)CC4)c(C(F)(F)F)c3)o2)cc1Nc1nccc(-c2cccnc2)n1	0.51	0.58	0.05	2.17	30
–	COc1ccc(-c2cn(-c3ccc(C)c(Nc4nccc(-c5cccnc5)n4)c3)nn2)cc1C(F)(F)F	11.2	30	21.2	–	–
–	Cc1ccc(-c2cn(-c3ccc(CN4CCCCC4)cc3)nn2)cc1Nc1nccc(-c2cccnc2)n1	3.29	1.75	0.74	–	–
–	Cc1nnc(-c2ccc(C)c(Nc3nccc(-c4cccnc4)n3)c2)o1	> 30	18	> 30	–	–
–	Cc1ccc(-n2cc(-c3ccc(CN4CCN(C)CC4)c(C(F)(F)F)c3)nn2)cc1Nc1nccc(-c2cccnc2)n1	0.04	1.27	0.02	8.18	–
–	Cc1ccc(-n2cc(-c3cc(C(F)(F)F)cc(C(F)(F)F)c3)nn2)cc1Nc1nccc(-c2cccnc2)n1	2.65	9.93	1.6	–	–
–	CCN(CC)c1ccc(-n2cc(-c3ccc(C)c(Nc4nccc(-c5cccnc5)n4)c3)nn2)cc1	> 30	2.93	13.6	–	–
–	Cc1ccc(-c2nnc(-c3cc(C(F)(F)F)cc(C(F)(F)F)c3)o2)cc1Nc1nccc(-c2cccnc2)n1	> 30	> 30	> 30	–	–

From ChEMBL document CHEMBL3763114, “Syntheses and biological evaluation of 1,2,3-triazole and 1,3,4-oxadiazole derivatives of imatinib” (Bioorg Med Chem Lett, 2016)
